Experimental data reported in ChEMBL document CHEMBL1134645, “Discovery of small-molecule inhibitors of Bcl-2 through structure-based computer screening” (J Med Chem, 2001).

How the values were obtained:
[1] = target: T1, Apoptosis regulator Bcl-2 (Homo sapiens, UniProt P10415); assay: In vitro inhibition of Bak-Bh3 peptide binding to the Bcl-2 using human myeloid leukemia cell line HL-60; Inactive
[2] = target: T1, Apoptosis regulator Bcl-2; assay: In vitro inhibitory activity against Bak-Bh3 peptide binding to the Bcl-2
Procedure, shortened: (§1)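 FP competition assay with recombinant GST-fused Bcl-2 (46 kDa), final 270 nM, and a fluorescein-labelled 16-mer Bak BH3 peptide tracer, final 290 nM, in 1X PBS. Compound added with final DMSO below 1%, incubated 10 min at room temperature, and polarization read at ex 485/em 535 nm. Screening was at 100 μM. IC50 came from 6–7-point serial dilutions from 100 μM, in triplicate.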

[3] = target: T1, Apoptosis regulator Bcl-2; assay: Inhibitory activity against Bcl-2; procedure, shortened: as §1
[4] = target: T1, Apoptosis regulator Bcl-2; assay: In vitro inhibitory activity against Bak-Bh3 peptide binding to the Bcl-2 using human myeloid leukemia cell line HL-60
Procedure, shortened: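 Fluorescence polarization competition with 46 kDa recombinant GST-fused Bcl-2 (270 nM final) and 16-mer fluorescein-labelled Bak BH3 tracer (290 nM final) in PBS, preincubated 20 min at room temperature. Compound added (DMSO <1%), read after 10 min at room temperature, ex 485/em 535 nm. IC50 from 6–7 point serial dilutions in triplicate starting at 100 μM.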

[5] = target: T1, Apoptosis regulator Bcl-2; assay: Inhibitory activity against Bcl-2 using bromide assay
Procedure, shortened: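 HL-60 cells in RPMI 1640 with 10% FBS at 37 °C and 5% CO2 were plated at 2000–4000 cells/well, with various compound concentrations added at the start. After 4 days, MTT was added for 4 h at 37 °C. Formazan was solubilized in 2-propanol and absorbance read. IC50 is for inhibition of cell growth.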

T1 sequence (P10415 whole entry): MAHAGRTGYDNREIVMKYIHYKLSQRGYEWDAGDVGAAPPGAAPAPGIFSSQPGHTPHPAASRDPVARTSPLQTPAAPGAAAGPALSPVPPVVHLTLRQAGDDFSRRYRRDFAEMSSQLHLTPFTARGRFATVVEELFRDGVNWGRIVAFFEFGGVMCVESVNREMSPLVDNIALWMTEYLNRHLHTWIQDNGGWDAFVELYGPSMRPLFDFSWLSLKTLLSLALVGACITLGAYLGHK

## C[n+]1cc2c3cc4c(cc3ccc2c2ccc3c(c21)OCO3)OCO4
[1]
  IC50: Not Active

## O=C1c2cc(Br)ccc2-c2ccc3c4ccc5c6c(ccc(c7ccc1c2c73)c64)C(=O)c1cc(Br)ccc1-5
[2]
  IC50: 7.7 µM

## CN1COc2ccc3ccc4c(c3c2C1)CN(C)CO4
[1]
  IC50: Not Active

## Cc1cc2c(cc1C)[n+]([O-])c(-c1nc3ccccc3s1)c(N)[n+]2[O-]
[1]
  IC50: Not Active

## O=C1c2ccccc2-c2cc(O)c3c4c(O)cc5c6c(ccc(c7ccc1c2c73)c64)C(=O)c1ccccc1-5
[1]
  IC50: Not Active

## CCOC(=O)C(C#N)C1c2cc(Br)ccc2OC(N)C1C(=O)OCC (stereo not drawn)
[3]
  IC50: 9 µM

## c1cc[n+]2c(c1)-c1cccc[n+]1CCC2
[1]
  IC50: Not Active

## CN(C)CCNCCCNc1c2ccccc2nc2cccc([N+](=O)[O-])c12
[1]
  IC50: Not Active

## O=C(CSc1nc2ccccc2s1)c1sc2sc3ccccc3[n+]2c1O
[1]
  IC50: Not Active

## O=C1c2cc([N+](=O)[O-])ccc2-c2ccc3c4ccc5c6c(ccc(c7ccc1c2c73)c64)C(=O)c1cc([N+](=O)[O-])ccc1-5
[1]
  IC50: Not Active

## c1cc[n+]2cc3ccc4c[n+]5ccccc5cc4c3cc2c1
[1]
  IC50: Not Active

## O=c1c2ccccc2c2nc3ccc4c(=O)c5ccccc5c5nc6ccc1c2c6c3c45
[1]
  IC50: Not Active

## CN1C(=O)c2ccc3c4ccc5c(=O)n6c7ccccc7nc6c6ccc(c7ccc(c2c37)C1=O)c4c56
[1]
  IC50: Not Active

## Cc1cc(-c2ccccc2)[nH]c2nc3ccccc3[n+]1-2
[1]
  IC50: Not Active

## COc1cc2ccc3c4cc5c(cc4c[n+](C)c3c2cc1OC)OCO5
[1]
  IC50: Not Active

## Cn1c(=O)c2nc(-[n+]3ccc(-c4ccccc4)cc3)[nH]c2n(C)c1=O
[1]
  IC50: Not Active

## COc1cc2ccc3c[n+]4ccccc4cc3c2cc1OC
[1]
  IC50: Not Active

## COc1ccc2c(c1)C(=O)C1C=C([N+]#N)C=CC1N2 (stereo not drawn)
[4]
  IC50: 10.4 µM

## Cc1cc(Cl)cc(C(=O)Nc2cc(S(=O)(=O)c3ccc(Cl)cc3)ccc2Cl)c1O
[3]
  IC50: 3.3 µM

## Nc1nc(N)c2c(n1)[n+]([O-])c1ccccc1[n+]2[O-]
[1]
  IC50: Not Active

## CC(C)C(C(=O)O)N1C(=O)/C(=C/c2ccc(Br)cc2)SC1=S (stereo not drawn)
[3]
  Ki: 2.4 µM

## COc1ccc2c(c1)c[n+](C)c1c3cc(OC)c(OC)cc3ccc21
[1]
  IC50: Not Active

## [O-][n+]1c2c([n+]([O-])c3c4ccccc4ccc31)-c1cccc3cccc-2c13
[1]
  IC50: Not Active

## O=C1c2ccccc2C(=O)c2c1ccc1nc3c(ccc4c(O)c5ccccc5c(O)c43)nc21
[1]
  IC50: Not Active

## O=C1c2ccc[n+]3c2-c2c1ccc[n+]2CC3
[1]
  IC50: Not Active

## O=c1c2ccc(S(=O)(=O)c3ccc4c(=O)n5c6ccccc6nc5c5cccc3c45)c3cccc(c32)c2nc3ccccc3n12
[4]
  IC50: 14 µM

## Brc1cccc[n+]1-c1ccc2cc(-[n+]3ccccc3Br)ccc2c1
[4]
  IC50: 11.7 µM

## O=C1NC(=O)c2ccc3c4ccc5c6c(ccc(c7ccc1c2c73)c64)C(=O)N(c1ccccc1)C5=O
[1]
  IC50: Not Active

## O=C(CSc1ccccn1)c1sc2cccc[n+]2c1O
[1]
  IC50: Not Active

## OC1C[n+]2cc3ccccn3c2-c2cccc[n+]21 (stereo not drawn)
[1]
  IC50: Not Active

## CS1(C)=NC(=O)C2=C(N=1)c1ccccc1S2(=O)=O
[1]
  IC50: Not Active

## NCC(=O)c1ccc2cc(Br)c3ccccc3c2c1
[1]
  IC50: Not Active

## COc1ccc2c(c1)CCc1cc(OC)ccc1/[N+]([O-])=[N+]\2[O-]
[5]
  IC50: 4 µM
[4]
  IC50: 10.4 µM

## O=C1c2ccccc2-c2ccc3c4ccc5c6c(ccc(c7ccc1c2c73)c64)C(=O)c1ccccc1-5
[1]
  IC50: Not Active

## N=C(N)c1ccc(/N=N/c2c(O)ccc3c2[nH]c2ccccc23)cc1
[4]
  IC50: 5.8 µM

## COc1cc2cc[n+]3c4ccc([N+](=O)[O-])cc4ccc3c2cc1OC.[Cl-]
[1]
  IC50: Not Active

## CCCC[C@H]1C(=O)O[C@H](C)[C@H](NC(=O)c2cccc(NC=O)c2O)C(=O)O[C@@H](C)[C@@H]1OC(=O)CC(C)C [ANTIMYCIN A3]
[3]
  IC50: 2 µM
